{"source": "ChEMBL document CHEMBL4411328", "about": "“Synthesis and Structural/Functional Characterization of Selective M14 Metallocarboxypeptidase Inhibitors Based on Phosphinic Pseudopeptide Scaffold: Implications on the Design of Specific Optical Probes” (J Med Chem, 2019)", "key": {"Carboxypeptidase B": {"target": "Carboxypeptidase B (Homo sapiens, UniProt P15086)", "sequence (P15086 whole entry)": "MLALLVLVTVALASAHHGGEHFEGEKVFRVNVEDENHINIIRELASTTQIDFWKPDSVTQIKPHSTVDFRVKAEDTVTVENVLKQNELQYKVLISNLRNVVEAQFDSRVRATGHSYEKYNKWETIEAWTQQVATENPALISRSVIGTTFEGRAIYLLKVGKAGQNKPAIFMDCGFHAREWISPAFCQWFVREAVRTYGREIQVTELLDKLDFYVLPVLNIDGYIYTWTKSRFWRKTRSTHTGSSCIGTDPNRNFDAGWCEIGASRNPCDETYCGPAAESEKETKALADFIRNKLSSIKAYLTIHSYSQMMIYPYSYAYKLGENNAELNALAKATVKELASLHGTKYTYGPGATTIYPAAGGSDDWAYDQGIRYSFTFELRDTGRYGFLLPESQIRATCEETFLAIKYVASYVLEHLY", "experiment": "Inhibition of human CPB1 using AAFA as substrate preincubated for 45 mins to 2 hrs measured at 30 sec intervals for 15 mins by UV/vis-spectrophotometry", "method_in_brief": "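hCPB1 was used at 6.0x10-9 M with 1.0x10-4 M AAFA, read at 355 nm. After 45 min preincubation with inhibitor at 37 °C, residual activity at varied inhibitor concentrations was followed for 15 min at 30 sec intervals, in triplicate. Kiapp was fitted with the tight-binding equation.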"}, "[1]": {"target": "T1, Carboxypeptidase D (Homo sapiens) (UniProt O75976)", "T1 sequence (whole entry)": "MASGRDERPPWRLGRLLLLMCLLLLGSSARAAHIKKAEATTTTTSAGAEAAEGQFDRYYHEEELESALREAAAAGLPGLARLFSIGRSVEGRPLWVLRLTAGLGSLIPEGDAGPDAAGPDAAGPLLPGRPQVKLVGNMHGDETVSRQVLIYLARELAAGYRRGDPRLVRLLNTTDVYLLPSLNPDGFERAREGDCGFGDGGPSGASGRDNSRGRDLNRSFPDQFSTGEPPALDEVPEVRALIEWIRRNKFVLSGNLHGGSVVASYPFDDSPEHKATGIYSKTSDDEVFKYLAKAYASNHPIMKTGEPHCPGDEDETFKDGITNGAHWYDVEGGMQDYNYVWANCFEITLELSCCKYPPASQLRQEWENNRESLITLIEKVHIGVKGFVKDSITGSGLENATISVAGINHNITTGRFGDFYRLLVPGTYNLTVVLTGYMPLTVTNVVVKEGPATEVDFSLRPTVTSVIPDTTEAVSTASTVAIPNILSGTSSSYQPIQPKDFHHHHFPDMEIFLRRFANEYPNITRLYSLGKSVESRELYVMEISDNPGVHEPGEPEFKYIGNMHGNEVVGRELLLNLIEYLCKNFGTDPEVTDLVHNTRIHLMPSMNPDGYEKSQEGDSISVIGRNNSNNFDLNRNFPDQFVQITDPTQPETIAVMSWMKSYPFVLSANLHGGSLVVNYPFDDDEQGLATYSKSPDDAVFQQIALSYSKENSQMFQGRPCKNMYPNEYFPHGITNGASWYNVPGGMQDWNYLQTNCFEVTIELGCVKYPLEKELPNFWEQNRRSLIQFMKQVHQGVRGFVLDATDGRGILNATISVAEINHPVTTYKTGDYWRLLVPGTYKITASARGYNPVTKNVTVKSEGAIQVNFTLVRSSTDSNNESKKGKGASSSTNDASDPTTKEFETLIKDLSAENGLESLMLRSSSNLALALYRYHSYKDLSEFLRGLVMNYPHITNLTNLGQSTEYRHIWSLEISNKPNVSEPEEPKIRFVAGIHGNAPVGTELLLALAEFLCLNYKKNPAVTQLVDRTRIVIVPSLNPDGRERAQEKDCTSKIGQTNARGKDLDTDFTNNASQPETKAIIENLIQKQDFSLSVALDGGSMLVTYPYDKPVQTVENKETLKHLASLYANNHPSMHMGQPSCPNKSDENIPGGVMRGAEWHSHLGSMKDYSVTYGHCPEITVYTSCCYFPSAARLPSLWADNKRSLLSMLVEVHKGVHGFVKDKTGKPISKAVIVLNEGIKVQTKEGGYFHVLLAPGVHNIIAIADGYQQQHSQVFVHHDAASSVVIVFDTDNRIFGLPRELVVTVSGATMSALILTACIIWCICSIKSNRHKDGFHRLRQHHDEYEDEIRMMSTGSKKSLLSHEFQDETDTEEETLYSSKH", "experiment": "Inhibition of human CPD at 1 nM to 1 mM using AAFA as substrate preincubated for 45 mins to 2 hrs measured at 30 sec intervals for 15 mins by UV/vis-spectrophotometry", "method_in_brief": "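hCPD was used at 2.0x10-8 M with AAFA substrate at 1.0x10-4 M, monitored at 355 nm. Buffer was 20 mM Tris-HCl pH 7.5, 100 mM NaCl, 1% DMSO, 0.05% Brij-35. Preincubation was 45 min at 37 °C. Residual activity at a range of inhibitor concentrations was measured from initial rates (30 sec reads, 15 min), in triplicate. Kiapp came from the tight-binding fit.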"}, "Carboxypeptidase A4": {"target": "T2, Carboxypeptidase A4 (Homo sapiens, UniProt Q9UI42)", "T2 sequence (Q9UI42 whole entry)": "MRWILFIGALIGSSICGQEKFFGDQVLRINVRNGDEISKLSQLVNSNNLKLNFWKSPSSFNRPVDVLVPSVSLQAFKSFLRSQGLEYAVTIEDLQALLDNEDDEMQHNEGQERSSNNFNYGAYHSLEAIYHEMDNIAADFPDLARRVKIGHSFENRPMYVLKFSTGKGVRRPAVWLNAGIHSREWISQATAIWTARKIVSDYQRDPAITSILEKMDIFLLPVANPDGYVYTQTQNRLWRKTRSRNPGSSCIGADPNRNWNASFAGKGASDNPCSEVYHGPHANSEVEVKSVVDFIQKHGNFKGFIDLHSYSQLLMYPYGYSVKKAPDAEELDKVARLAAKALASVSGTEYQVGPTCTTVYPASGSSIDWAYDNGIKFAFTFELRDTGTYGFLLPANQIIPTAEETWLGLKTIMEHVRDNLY", "experiment": "Inhibition of human CPA4 using AAFP as substrate preincubated for 45 mins to 2 hrs measured at 30 sec intervals for 15 mins by UV/vis-spectrophotometry", "method_in_brief": "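Enzyme was hCPA4 at 4.3x10-8 M, with 1.0x10-4 M AAFP and detection at 355 nm. Inhibitor and enzyme were preincubated 45 min at 37 °C, then initial velocities were taken over 15 min (30 sec reads), in triplicate. Kiapp was obtained from the tight-binding fit.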"}, "Carboxypeptidase A2": {"target": "T3, Carboxypeptidase A2 (Homo sapiens, UniProt P48052)", "T3 sequence (P48052 whole entry)": "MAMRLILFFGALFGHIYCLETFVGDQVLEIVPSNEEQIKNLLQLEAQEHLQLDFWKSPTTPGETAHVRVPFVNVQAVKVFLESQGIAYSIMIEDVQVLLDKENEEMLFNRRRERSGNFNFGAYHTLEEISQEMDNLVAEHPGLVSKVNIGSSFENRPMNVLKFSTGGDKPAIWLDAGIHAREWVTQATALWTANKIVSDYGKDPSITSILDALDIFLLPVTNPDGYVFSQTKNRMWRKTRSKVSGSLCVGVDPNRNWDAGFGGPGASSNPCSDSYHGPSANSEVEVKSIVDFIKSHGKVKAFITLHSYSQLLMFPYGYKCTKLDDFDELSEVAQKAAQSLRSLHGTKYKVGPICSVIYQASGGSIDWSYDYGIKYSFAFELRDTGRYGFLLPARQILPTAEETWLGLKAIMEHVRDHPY", "experiment": "Inhibition of human CPA2 using AAFP as substrate preincubated for 45 mins to 2 hrs measured at 30 sec intervals for 15 mins by UV/vis-spectrophotometry", "method_in_brief": "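hCPA2 was used at 3.0x10-8 M with AAFP substrate at 1.0x10-4 M, read at 355 nm, in 20 mM Tris-HCl pH 7.5, 500 mM NaCl, 1% DMSO, 0.05% Brij-35. After a 45 min preincubation at 37 °C, initial rates were followed at 30 sec intervals for 15 min, in triplicate. Kiapp was fitted by the tight-binding equation.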"}, "Carboxypeptidase A1": {"target": "T4, Carboxypeptidase A1 (Homo sapiens, UniProt P15085)", "T4 sequence (P15085 whole entry)": "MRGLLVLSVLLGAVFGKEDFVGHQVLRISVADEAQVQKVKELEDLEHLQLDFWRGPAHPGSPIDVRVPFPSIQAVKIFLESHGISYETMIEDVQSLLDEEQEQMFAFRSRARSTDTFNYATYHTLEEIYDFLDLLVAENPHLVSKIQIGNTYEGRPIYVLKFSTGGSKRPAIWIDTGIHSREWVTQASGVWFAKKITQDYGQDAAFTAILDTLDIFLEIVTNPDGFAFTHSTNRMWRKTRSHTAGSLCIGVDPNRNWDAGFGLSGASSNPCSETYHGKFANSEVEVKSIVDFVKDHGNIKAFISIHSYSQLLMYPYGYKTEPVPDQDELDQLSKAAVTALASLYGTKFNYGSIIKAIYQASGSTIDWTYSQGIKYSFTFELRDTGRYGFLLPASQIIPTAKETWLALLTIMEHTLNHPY", "experiment": "Inhibition of human CPA1 using AAFP as substrate preincubated for 45 mins to 2 hrs measured at 30 sec intervals for 15 mins by UV/vis-spectrophotometry", "method_in_brief": "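hCPA1 was used at 1.0x10-8 M with AAFP substrate at 1.0x10-4 M, read at 355 nm. Enzyme and inhibitor were preincubated 45 min at 37 °C before substrate was added. Initial velocities were read every 30 sec for 15 min, in triplicate. Apparent Ki came from a fit to the tight-binding equation.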"}}, "note": "The source made the active and inactive calls. The rule behind the calls is not given here."}
{"smiles": "CC(=O)N[C@@H](CC(C)C)C(=O)N[C@@H](Cc1ccccc1)P(=O)(O)C[C@@H](Cc1ccccc1)C(=O)O", "values": [{"measurement": "Ki", "setting": "Carboxypeptidase B", "result": 0.12, "unit": "nM"}, {"measurement": "inhibition", "setting": "[1]", "result": "inactive"}, {"measurement": "Ki", "setting": "Carboxypeptidase A4", "result": 0.39, "unit": "nM"}, {"measurement": "Ki", "setting": "Carboxypeptidase A2", "result": 1, "unit": "nM"}, {"measurement": "Ki", "setting": "Carboxypeptidase A1", "result": 0.04, "unit": "nM"}]}
